Experiments:
[1] = system: Mus musculus; assay: Inhibitory activity against tremorine-induced tremors, after 1 hour of peroral administration in mouse at dose 7.5 mg/kg; assay type: functional; conditions: route oral
Procedure, shortened: (§1)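 Male mice fasted overnight, dosed orally with arabic gum suspension (10 mL/kg) 1 or 5 h before test, vehicle controls included. Tremorine 20 mg/kg ip given 1 h after compounds; central (tremor) and peripheral (salivation) parasympathetic signs recorded. ED50 = dose protecting 50% of animals, by probit analysis.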

[2] = system: Mus musculus; assay: Inhibition of spontaneous locomotor activity, after 5 hour of peroral administration in mouse; assay type: functional; conditions: po
Procedure, shortened: (§2)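 Mice in groups of five were dosed orally with gum arabic suspensions at 10 mL/kg after an overnight fast, with a vehicle control group. Locomotion was counted for 10 min in a photocell activity cage, in at least two groups per dose. ED50, by probit analysis, is the dose giving 50% inhibition against controls.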

[3] = system: Mus musculus; assay: Inhibitory activity against tremorine-induced tremors, after 5 hour of peroral administration in mouse at dose 7.5 mg/kg; assay type: functional; conditions: route oral; procedure, shortened: as §1
[4] = system: Mus musculus; assay: Anticonvulsant activity against pentylenetetrazole-induced convulsions, after 1 hour of peroral administration in mouse at a dose of 15 mg/kg; assay type: functional; conditions: route oral
Procedure, shortened: (§3)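 Compounds were dosed as bases suspended in arabic gum at 10 mL/kg orally, after an overnight fast, with vehicle controls. Protection meant no bilateral forepaw clonic seizures or head twitches (tryptamine), or no tonic hind-limb extension (the other two). ED50 is the dose protecting 50%, by probit analysis.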

[5] = system: Mus musculus; assay: Inhibition of spontaneous motor activity after 5 hour of peroral administration in mouse; assay type: functional; conditions: po; procedure, shortened: as §2
[6] = system: Mus musculus; assay: Effect on skeletal muscle tone, after 5 hour of peroral administration in mouse at a dose of 100 mg/kg; assay type: functional; conditions: Muscle tissue, route oral
Procedure, shortened: (§4)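 Male mice were placed for 1 h on a 60° inclined wire screen just after dosing and 4 h later. In a second test, trained mice hung by the forepaws from a horizontal 1.8 mm wire 15 cm up; normal mice touch it with a hind paw within 2 s and stay ≥1 min. ED50 is the dose making 50% fall. Dosing was oral in gum arabic suspension at 10 mL/kg after an overnight fast.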

[7] = system: Mus musculus; assay: Anticonvulsant activity against electroshock-induced convulsions, after 5 hour of peroral administration in mouse at a dose of 40 mg/kg; assay type: functional; conditions: route oral; procedure, shortened: as §3
[8] = species on record: Rattus norvegicus; assay: Body weight gain, after 2 hour of period of conditioned feeding in rats,; assay type: functional
Procedure, shortened: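 Female rats (250–280 g) were kept singly on a 22-h food deprivation schedule, with pellets 10–12 a.m. and water always available. After 30–40 days of training they were dosed 1 h before the 2-h feeding and weighed before and after it. Weight gain was expressed as a percentage of the two preceding control days. ED50 is the dose giving 50% reduction.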

[9] = system: Mus musculus; assay: Anticonvulsant activity against pentylenetetrazole-induced convulsions, after 1 hour of peroral administration in mouse at a dose of 40 mg/kg; assay type: functional; conditions: route oral
Procedure, shortened: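 Male mice dosed orally (arabic gum, 10 mL/kg) 1 or 5 h before challenge with tryptamine 100 mg/kg iv, pentylenetetrazol 110 mg/kg ip, or maximal electroshock. Protection means no bilateral forepaw clonic seizures and head twitches (tryptamine) or no tonic hind-limb extension (others). ED50 protects 50% of mice.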

[10] = system: Mus musculus; assay: Inhibitory activity against tremorine-induced tremors, after 5 hour of peroral administration in mouse; assay type: functional; conditions: po
[11] = system: dog (Canis familiaris); assay: Antagonistic activity against apomorphine-induced emesis, after 5 hour of peroral administration in dogs; conditions: Canis lupus familiaris, po
[12] = system: Mus musculus; assay: Anticonvulsant activity against pentylenetetrazole-induced convulsions, after 1 hour of peroral administration in mouse at a dose of 9.4 mg/kg; assay type: functional; conditions: route oral; procedure, shortened: as §3
[13] = system: Mus musculus; assay: Contractile activity in skeletal muscles, after 1 hour of peroral administration in mouse at dose 30 mg/kg; assay type: functional; conditions: Muscle tissue, route oral; procedure, shortened: as §4
[14] = system: Mus musculus; assay: Anticonvulsant activity against tryptamine-induced convulsions, after 1 hour of peroral administration in mouse at a dose of 40 mg/kg; assay type: functional; conditions: route oral; procedure, shortened: as §3
[15] = system: Rattus norvegicus; assay: Activity to evoke catalepsy in rats, by administering perorally at a dose of 200 mg/kg; assay type: functional; conditions: route oral
Procedure, shortened: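 Rats fasted overnight and given oral doses in arabic gum suspension (10 mL/kg), 1 h before screening or 1 and 5 h before profile testing. Forelegs placed on a horizontal bar 7 cm high, three times at 5-min intervals. Immobility of at least 15 s counts as catalepsy. ED50 is the dose giving catalepsy in 50% of rats, by probit analysis. Parenthetical entries give the maximal dose and percent activity.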

[16] = system: Mus musculus; assay: Activity of inclined screen in mouse, after 1 hour of peroral administration in mouse at a dose of 100 mg/kg; assay type: functional; conditions: route oral
Procedure, shortened: (§5)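 Male mice dosed orally (arabic gum suspension, 10 mL/kg, fasted overnight) 1 or 5 h before testing. Placed for 1 h on a wire screen bent at 60° to the horizontal. Ataxic or miorelaxed mice slide off. ED50 is the dose at which 50% of mice fall, by probit analysis. Ten animals per dose, with vehicle controls.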

[17] = system: Mus musculus; assay: Activity of inclined screen in mouse, after 5 hour of peroral administration in mouse at a dose of 100 mg/kg; assay type: functional; conditions: route oral; procedure, shortened: as §5
[18] = system: Mus musculus; assay: Contractile activity in skeletal muscles, after 1 hour of peroral administration in mouse at dose of 0 mg/kg; assay type: functional; conditions: Muscle tissue, route oral; procedure, shortened: as §4
[19] = system: Mus musculus; assay: Anticonvulsant activity against electroshock-induced convulsions, after 5 hour of peroral administration in mouse at dose of 100 mg/kg; assay type: functional; conditions: route oral; procedure, shortened: as §3
[20] = system: Mus musculus; assay: Activity of inclined screen in mouse, after 5 hour of peroral administration in mouse at dose of 100 mg/kg; assay type: functional; conditions: route oral; procedure, shortened: as §5
[21] = system: Mus musculus; assay: Anticonvulsant activity against pentylenetetrazole-induced convulsions, after 5 hour of peroral administration in mouse at dose of 100 mg/kg; assay type: functional; conditions: route oral; procedure, shortened: as §3
[22] = system: Mus musculus; assay: Anticonvulsant activity against tryptamine-induced convulsions, after 5 hour of peroral administration in mouse at dose of 40 mg/kg; assay type: functional; conditions: route oral; procedure, shortened: as §3

Q: CN(C)CCCN1c2ccccc2Sc2ccc(Cl)cc21 [CHLORPROMAZINE] was tested. Which inhibition in vivo at 7.5 mg/kg [1] did it give?
A: 0%

Q: And the ED50 [2]?
A: 4.8 mg/kg

Q: And the inhibition in vivo at 7.5 mg/kg [3]?
A: 15%

Q: What about the inhibition in vivo at 15 mg/kg [4] of the same compound?
A: 0%

Q: COc1ccccc1N1CCN(CCCC(=O)c2ccc(F)cc2)CC1 [FLUANISONE] was tested. Which ED50 [5] did it give?
A: 15.7 mg/kg

Q: And the inhibition in vivo at 100 mg/kg [6]?
A: 0%

Q: And the inhibition in vivo at 40 mg/kg [7]?
A: 0%

Q: And the ED50 [8]?
A: 6 mg/kg

Q: And the inhibition in vivo at 40 mg/kg [9]?
A: 0%

Q: With O=C(CCCN1CCC(O)(c2ccc(Cl)cc2)CC1)c1ccc(F)cc1 [HALOPERIDOL] as the compound, how does the ED50 [10] read?
A: 20 mg/kg

Q: What about the ED50 [11] of the same compound?
A: 0.04 mg/kg

Q: What about the inhibition in vivo at 9.4 mg/kg [12] of the same compound?
A: 0%

Q: What about the inhibition in vivo at 30 mg/kg [13] of the same compound?
A: 0%

Q: Which results are given for O=c1[nH]c(-c2ccc(F)cc2)c(CCN2CCN(c3cc(Cl)cc(Cl)c3)CC2)o1 [LODIPERONE]?
A: inhibition in vivo at 40 mg/kg [14]: 0%; inhibition in vivo at 200 mg/kg [15]: 0%; inhibition in vivo at 100 mg/kg [16]: 0%; inhibition in vivo at 100 mg/kg [17]: 0%

Q: Which results are given for COc1ccccc1N1CCN(CCc2oc(=O)[nH]c2-c2ccc(F)cc2)CC1 [ZOLOPERONE]?
A: ED50 [18]: 179 mg/kg; inhibition in vivo at 100 mg/kg [19]: 0%; inhibition in vivo at 100 mg/kg [20]: 0%; inhibition in vivo at 100 mg/kg [21]: 0%; inhibition in vivo at 40 mg/kg [22]: 0%

Source: ChEMBL document CHEMBL1124344, “5-Piperazinylalkyl-2(3H)-oxazolones with neuroleptic activity” (J Med Chem, 1989)
